# TAAR1 antag: antagonists of human TAAR1 | 1.5% of 360,000 active | AID 624466 | Q96RJ0 | inhibition, % at 3 µM | CHO RD-HGA16 TAAR1, Fluo-8 calcium fluorescence, antagonist;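 active means inhibition above a per-plate cutoff, the mean inhibition of test compounds on that plate plus 3 SD, cut at about 49% in these data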;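 further: 0% = DMSO plus EC80 beta-PEA response and 100% = DMSO alone without agonist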
# Target sequence (Q96RJ0 whole entry, looked up): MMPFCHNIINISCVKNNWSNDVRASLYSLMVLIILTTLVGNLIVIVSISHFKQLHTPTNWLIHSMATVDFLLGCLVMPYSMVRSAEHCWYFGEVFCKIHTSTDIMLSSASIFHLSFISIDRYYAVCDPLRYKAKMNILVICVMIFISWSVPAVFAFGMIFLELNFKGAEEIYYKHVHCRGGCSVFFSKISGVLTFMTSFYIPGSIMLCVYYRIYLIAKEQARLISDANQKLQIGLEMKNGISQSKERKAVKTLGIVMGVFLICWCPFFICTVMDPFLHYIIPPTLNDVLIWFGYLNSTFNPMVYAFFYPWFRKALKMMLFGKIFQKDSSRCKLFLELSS
#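 Material: RD-HGA16 CHO cells with stable hTAAR1 and Gα16; Dosing: single nominal final test compound concentration of 3 µM; Schedule: seeding 17-24 h prior, 75-min 37 °C, 30-min RT dye loading; Detection: kinetic Fluo-8 calcium fluorescence measurement; Measure: % inhibition from peak post-agonist over basal fluorescence ratio; Benchmarks: vehicle and agonist controls.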
# OXTR agonist: human OXTR agonism; P30559; CHO-OTR cells, Fluo-8 calcium fluorescence; normalized: DMSO 0%, oxytocin 100%; activation, % at 3 µM; 0.32% of 320,000 active; AID 2435;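 active means activation above the mean of all tested compounds plus 3 SD, cutoff set per screening run, cut at about 20% in these data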;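 further: peak over basal fluorescence ratio from a 100 s FLIPR kinetic read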
# Target sequence (P30559 whole entry, looked up): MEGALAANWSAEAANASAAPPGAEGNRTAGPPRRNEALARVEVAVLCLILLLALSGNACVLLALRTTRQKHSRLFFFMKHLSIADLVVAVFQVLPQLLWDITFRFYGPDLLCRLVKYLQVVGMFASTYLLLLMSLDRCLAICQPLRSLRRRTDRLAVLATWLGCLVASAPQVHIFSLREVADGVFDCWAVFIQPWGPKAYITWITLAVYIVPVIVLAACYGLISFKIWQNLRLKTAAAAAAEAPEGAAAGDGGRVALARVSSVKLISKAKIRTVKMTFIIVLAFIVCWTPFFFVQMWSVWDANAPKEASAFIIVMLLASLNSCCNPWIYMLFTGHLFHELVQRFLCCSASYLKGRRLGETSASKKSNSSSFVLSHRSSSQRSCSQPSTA
# TAAR1 agonist: agonists of human TAAR1 | 0.99% of 360,000 active | activation, % at 3 µM | Q96RJ0 | CHO RD-HGA16 TAAR1, Fluo-8 calcium fluorescence; vehicle wells 0%, saturating PEA agonist 100%;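 active means activation above the mean activation of all test compounds in the run plus 3 SD, cut at about 38% in these data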
#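 test system = CHO RD-HGA16 cells carrying human TAAR1 plus Gα16 | schedule = 17-24 h seeding, 75 min 37 °C dye, 30 min RT | compound dosing = 3 µM single concentration | control set = DMSO and PEA EC100 | replicates = n 1 | signal = Fluo-8 fluorescence, 5 s baseline then 140 s kinetic read | measure = percent activation vs PEA EC100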
# V1aR counter: counter-screen for oxytocin receptor agonists: human V1a receptor agonists; P37288; CHO-V1R cells, Fluo-8 calcium fluorescence, agonist mode; 0% DMSO, 100% 3 nM vasopressin; activation, % at 3 µM; 0.25% of 320,000 active;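 active means activation above the mean activation of all tested compounds plus 3 SD, per screening run, cut at about 20% in these data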;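 further: signal is peak over basal fluorescence ratio across a 100 second FLIPR read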
# OXTR potentiate: human OXTR potentiation | AID 2445 | CHO-OTR cells, Fluo-8 calcium fluorescence, potentiator mode; 0% = oxytocin EC15, 100% = EC100 | activation, % at 3 µM | 0.061% of 320,000 active;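 active means activation above that plate's cutoff, the mean activation of tested compounds plus 3 SD, cut at about 6.6% in these data, passing the limit was not always enough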;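 further: 100% uses oxytocin at 75 nM as the full agonist control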
#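 Material: human OTR in CHO cells. Compound: 3.0 µM, one dose. Timing: compound 6 min at room temperature before oxytocin, 100 s read. Evaluation: % activation of max/min ratio relative to oxytocin controls. Replication: single well per compound, singlicate. Signal: Fluo-8 calcium dye fluorescence.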
# nonsel antag count: nonselective antagonist in TAAR1 antagonist counter-screen | inhibition, % at 3 µM | shares compounds with TAAR1 antag | 77% of 2,400 active | counterscreen cell line, calcium fluorescence, antagonist mode; in the data active means inhibition above about 22%;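 further: CHO-Ga16 host cells stimulated with ATP at an EC80 level; 0% = agonist EC80 plus vehicle and 100% = vehicle without agonist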
# TAAR1 ant conf: human TAAR1 antagonism, confirmed; shares compounds with TAAR1 antag; TAAR1-expressing cells, fluorescence antagonist read-out; inhibition, % at 3 µM; 40% of 2,400 active; AID 651785; in the data active means inhibition above about 49%;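 further: CHO-Ga16 host cells challenged with agonist PEA near its EC80; 0% = agonist at EC80 plus vehicle and 100% = vehicle with no agonist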
# Ga16 nonsel ag: nonselective Ga16 agonist in TAAR1 antagonist counter-screen. activation, % at 3 µM. AID 651953. shares compounds with TAAR1 antag. Ga16-expressing cells, calcium fluorescence, agonist counterscreen. 18% of 2,400 active; in the data active means activation above about 12%;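 further: 0% = vehicle wells and 100% = saturating stimulus response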
# TAAR1 ag count: counter-screen for human TAAR1 antagonists: TAAR1 agonists. activation, % at 3 µM. 2% of 2,400 active. AID 651955. hTAAR1 cell line, fluorescence activation, agonist mode. shares compounds with TAAR1 antag; in the data active means activation above about 37%;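 further: CHO cells stably expressing TAAR1 with calcium dye readout; 0% = DMSO vehicle and 100% = full agonist response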
# Numbers without * were called inactive; / = no result shown. Compounds with a hit are over-represented: about 2.3% of the library has one in this group of screens.
SMILES,TAAR1 antag,OXTR agonist,TAAR1 agonist,V1aR counter,OXTR potentiate,nonsel antag count,TAAR1 ant conf,Ga16 nonsel ag,TAAR1 ag count
COc1ccc2c(c1)OC[C@H]1[C@H]2N2C(=O)c3cc(OC)ccc3NC(=O)[C@@]2(C)[C@H]1c1ccccc1,7,0,2,0,-4,/,/,/,/
COC(=O)[C@H]1C[C@@H]1[C@H](NC(=O)[C@H]1C[C@@H]1[C@H](NC(=O)OCc1ccccc1)c1ccccc1)c1ccccc1,59*,0,11,0,-17,30*,34,5,1
Cc1ccc2cc(NC(=O)c3ccc(C(C)(C)C)cc3)ccc2n1,58*,-1,13,0,-21,25*,42,7,3
O=C(Nc1cccnc1)C1Cc2c(-c3cccc(F)c3)ccnc2O1 (stereo unspecified),-12,/,2,/,/,/,/,/,/
COc1ccc(CNC(=O)C(c2cccc(C)c2)N(C(=O)c2csnn2)C2CC2)cc1 (stereo unspecified),52*,2,17,6,-8,30*,40,7,6
Cc1cc(C(=O)N/N=C/C=C/c2ccc([N+](=O)[O-])cc2)n[nH]1,17,1,4,0,3,/,/,/,/
O=C(CN1CCN(S(=O)(=O)c2ccc(F)c(F)c2)CC1)Nc1ccccc1C(=O)NC1CC1,49*,2,14,2,-4,22*,35,5,11
NC(=O)c1nsc(C(=O)N(c2ccccc2)C(C(=O)NCc2ccc(F)cc2)c2ccco2)c1N (stereo unspecified),68*,4,17,6,-13,21*,53*,9,40*
CC(C)NC(=O)N(C)C[C@H]1OCCCC[C@@H](C)Oc2ccc(N(C)C)cc2C(=O)N([C@H](C)CO)C[C@@H]1C,-3,/,0,/,/,/,/,/,/
O=C(COc1ccc(/C=N/NC(=O)c2ccccc2O)cc1)Nc1ccc([N+](=O)[O-])cc1,63*,0,10,1,-3,29*,45,10,8
Cc1ccc(SCc2c(C(=O)N/N=C/c3ccc(C)o3)nnn2-c2nonc2N)cc1,29,/,3,/,/,/,/,/,/
O=C(Nc1ccccc1F)c1coc(=O)c(Br)c1,-12,0,5,0,-2,/,/,/,/
Cc1cccc(OCC(=O)Nc2cccc(C(=O)NCC(C)C)c2)c1,70*,4,33,9,-12,10,22,7,11
c1ccc(-c2nc3ccccc3nc2-c2ccc(CN3CCC(c4nc5ccccc5[nH]4)CC3)cc2)cc1,53*,/,17,/,/,34*,45,16*,35
Cc1ccc(C(=O)CSc2cc(C)[nH]c(=O)n2)cc1,-15,-2,-1,-1,-1,/,/,/,/
CCOc1ccc(-n2c(C)cc(/C=N\NC(=O)CC(=O)NC3CCCCC3)c2C)cc1,57*,0,0,2,-8,25*,47,5,-1
COc1ccccc1CCNC(=O)CSc1nnc2ccc(-c3ccncc3)nn12,-30,-1,8,1,-4,/,/,/,/
Cc1cc(C)nc(/N=C(\N)Nc2ccc(S(N)(=O)=O)cc2)n1,5,0,3,0,-12,/,/,/,/
CCOc1ccc2nc(NC(=O)CS(=O)(=O)c3ccc(C)cc3)sc2c1,55*,-1,6,-1,-3,20,38,2,3
CC(C)(C)OC(=O)NCCCC[C@H](NC(=O)c1nc[nH]c1C(=O)NCC(=O)OCc1ccccc1)C(=O)OC(C)(C)C,55*,-2,8,1,-3,23*,29,1,-1
Nc1[nH]c(C(=O)c2ccccc2)c(-c2ccc(Cl)c(F)c2)c1C(=O)c1c[nH]c2ccccc12,-2,/,0,/,/,/,/,/,/
CSc1ccccc1C(=O)NCc1ccc(C)cc1,104*,0,-2,0,5,8,11,0,3
Cc1ccc(-c2cc(C(=O)N3CCN(c4ccccc4O)CC3)c3ccccc3n2)cc1,62*,0,7,-1,-3,36*,44,6,2
COCCNC(=O)C(=O)NNC(=O)CCc1ccccc1,5,1,8,0,-4,/,/,/,/
OCC(CCc1c[nH]c2ccccc12)c1c[nH]c2ccccc12 (stereo unspecified),53*,/,25,/,/,24*,29,7,11
SMILES,TAAR1 antag,OXTR agonist,TAAR1 agonist,V1aR counter,OXTR potentiate,nonsel antag count,TAAR1 ant conf,Ga16 nonsel ag,TAAR1 ag count
CS(=O)c1nc(-c2ccc(Br)cc2)cc(-c2ccccc2)c1C#N (stereo unspecified),70*,-2,-2,1,-8,27*,53*,4,2
Cc1cc2c(cc1S(=O)(=O)CCC(=O)N(C)Cc1ccccc1)OCC(=O)N2,-3,0,1,2,0,/,/,/,/
CNc1cc(-c2cc(OC)ccc2OC)ncn1,-23,/,1,/,/,/,/,/,/
CC(C)(C)C(=O)N1CCN(c2ccc([N+](=O)[O-])cc2Cl)CC1,31,7,9,6,-11,/,/,/,/
O=C(COC(=O)c1cc(S(=O)(=O)N2CCCCC2)ccc1N1CCOCC1)c1ccccc1Cl,-2,/,-2,/,/,/,/,/,/
Cc1ccc(Cl)cc1NC(=O)[C@@H]1CCC(=O)N1C1OC(=O)c2ccccc21 (stereo partly specified),-4,9,12,10,-4,/,/,/,/
COc1ccc(S(=O)(=O)N2CCN(C(=O)c3cc(-c4ccccc4OC)n[nH]3)CC2)cc1,76*,10,10,6,-23,25*,39,8,6
COc1ccc(O)c(/C=N/Nc2nc(Nc3ccccc3)nc(-n3nc(C)cc3C)n2)c1,59*,-1,13,-1,-16,37*,47,7,2
CC(C)Nc1nnc(SCC(=O)Nc2ccc3c(c2)C(=O)c2ccccc2C3=O)s1,68*,5,22,5,-7,47*,59*,15*,16

# High-throughput results deposited in PubChem by The Scripps Research Institute Molecular Screening Center.
